Assay results published in ChEMBL document CHEMBL1145350, “Solid-phase synthesis of quinol fatty alcohols, design of N/O-substituted quinol fatty alcohols and comparative activities on axonal growth” (Bioorg Med Chem Lett, 2006).

System: Radical scavenging activity
Test: Antioxidant activity assessed as ability to scavenge hydroxyl radicals by ABTS competition assay
Assay type: functional
Procedure, shortened: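 Hydroxyl radical scavenging in ethanolic medium by ABTS competition. Hydroxyl radicals oxidize ABTS to the stable ABTS•+ cation radical, read by absorbance at 405 nm. IC50 is the compound concentration giving a 50% reduction in ABTS•+.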

| IC50 [µM] | SMILES |
| --- | --- |
| 600 | Cc1c(C)c2c(c(C)c1O)CCC(C)(C(=O)O)O2 (configuration not stated) [TROLOX] |
| > 10000 | COc1ccc(OC)c(CCCCCCCCCCCCCCCO)c1 |
